Target: 5-hydroxytryptamine receptor 6 (Homo sapiens, UniProt P50406)
Test: Binding affinity against h5-HT6 receptor transiently expressed in HEK293 cells
Assay type: cell-based
Procedure, shortened: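 Harvested transfected cells 72 h post-transfection (medium changed at 24 h; dialyzed serum added 24 h later to remove 5-HT), washed in PBS pH 7.40, stored frozen at -80 °C. Competition binding at room temperature, 90 min, in 50 mM Tris-Cl, 10 mM MgCl2, 0.1 mM EDTA pH 7.40 with [3H]LSD 1 nM final; 10 µM clozapine defines nonspecific binding.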

Chain of 5-hydroxytryptamine receptor 6 (P50406 whole entry): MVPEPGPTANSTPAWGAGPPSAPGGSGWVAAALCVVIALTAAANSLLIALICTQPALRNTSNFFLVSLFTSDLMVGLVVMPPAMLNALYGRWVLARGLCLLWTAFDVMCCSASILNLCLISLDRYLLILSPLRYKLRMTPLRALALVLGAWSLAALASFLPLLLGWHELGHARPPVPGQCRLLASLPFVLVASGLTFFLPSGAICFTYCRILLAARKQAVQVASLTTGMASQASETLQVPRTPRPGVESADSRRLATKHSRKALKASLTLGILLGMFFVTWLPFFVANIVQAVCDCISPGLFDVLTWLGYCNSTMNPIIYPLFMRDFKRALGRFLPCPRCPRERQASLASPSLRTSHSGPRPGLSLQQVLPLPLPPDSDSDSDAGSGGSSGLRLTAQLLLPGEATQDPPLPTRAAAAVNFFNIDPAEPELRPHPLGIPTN

Row | Structure (SMILES) | Ki [nM]
1 | O=S(=O)(c1ccccc1)n1cc(C[C@H]2CCCN2)c2ccccc21 | 7.8
2 | O=S(=O)(c1ccccc1)n1cc(C[C@@H]2CCCN2)c2ccccc21 | 46
3 | CN1CCC[C@H]1Cc1c[nH]c2ccccc12 | 9.1
4 | c1ccc2c(C[C@H]3CCCN3)c[nH]c2c1 | 60
5 | c1ccc2c(C[C@@H]3CCCN3)c[nH]c2c1 | 2400
6 | CN1CCC[C@H]1Cn1cc(Cc2ccccc2)c2ccccc21 | 29
7 | CN1CCC[C@@H]1Cc1c[nH]c2ccccc12 | 640
8 | CN1CCC[C@@H]1Cc1cn(S(=O)(=O)c2ccccc2)c2ccccc12 | 0.3
9 | CN1CCC[C@H]1Cc1cn(S(=O)(=O)c2ccccc2)c2ccccc12 | 1.7
10 | CN1CCC[C@@H]1Cn1cc(Cc2ccccc2)c2ccccc21 | 9.9
11 | CN(C)CCc1cn(S(=O)(=O)c2ccccc2)c2ccccc12 | 4

From ChEMBL document CHEMBL1139582, “Interaction of chiral MS-245 analogs at h5-HT6 receptors” (Bioorg Med Chem Lett, 2005)
